Data from ChEMBL document CHEMBL1157985, “Antiplasmodial and cytotoxic activity of natural bisbenzylisoquinoline alkaloids” (J Nat Prod, 1999).

How the values were obtained:
Plasmodium falciparum [1] = assay: Antiplasmodial activity against chloroquine-resistant Plasmodium falciparum W2 infected human erythrocytes as [3H]hypoxanthine uptake after 24 hrs; assay type: functional, organism-based
Procedure, shortened: (§1)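 P. falciparum (D6, W2) cultured in type A+ human erythrocytes, RPMI-1640 with NaHCO3, HEPES and 10% heat-inactivated human plasma, 37 °C under 5% O2/5% CO2/90% N2. Infected red cells at 0.5-1.0% parasitemia, 1.0% hematocrit exposed to compound, duplicate seven-point series, 24 h; then 0.5 μCi [3H]hypoxanthine per well for 18 h more. Filter harvest, scintillation counting; IC50 by nonlinear regression versus zero-drug controls.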

Plasmodium falciparum [2] = assay: Antiplasmodial activity against chloroquine-sensitive Plasmodium falciparum D6 infected human erythrocytes as [3H]hypoxanthine uptake after 24 hrs; assay type: functional, organism-based; procedure, shortened: as §1
[3] = Selectivity index, ratio of ED50 for human KB cells to IC50 for […] Plasmodium falciparum D6; assay type: functional
[4] = Selectivity index, ratio of ED50 for human KB cells to IC50 for chloroquine-resistant Plasmodium falciparum W2; assay type: functional
KB = assay: Cytotoxicity against human KB cells after 72 hrs by SRB assay; assay type: functional; conditions: read-out: ED50 (the source's name)
Procedure, shortened: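 KB-3 cells grown in DMEM with 10% FBS at 37 °C and 5% CO₂ to 60–70% confluence, then used 1 day after a medium change. Samples were dissolved in DMSO and serially diluted in 10% aqueous DMSO. 5×10⁴ cells were exposed for 72 h at 37 °C, then TCA-fixed, stained with 0.4% SRB and read at 515 nm. Zero-day control was subtracted and values expressed relative to solvent control; ED50 by nonlinear regression.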

Q: Which results are given for `COc1ccc2cc1Oc1cc3c(cc1OC)CCN[C@H]3Cc1ccc(cc1)Oc1c3c(cc4c1[C@@H](C2)N(C)CC4)OCO3`?
A: IC50 (Plasmodium falciparum [1]): 662 nM; IC50 (Plasmodium falciparum [2]): 1270 nM; Selectivity Index [3]: 7.5; Selectivity Index [4]: 13.3; EC50 (KB): 8800 nM

Q: Which IC50 (Plasmodium falciparum [1]) does the source give for `C=C[C@H]1CN2CC[C@H]1C[C@H]2[C@H](O)c1ccnc2ccc(OC)cc12` [QUININE] here?
A: 250 nM

Q: What about the IC50 (Plasmodium falciparum [2]) of the same compound?
A: 23.4 nM

Q: What about the “Selectivity Index” value [3] of the same compound?
A: >285

Q: What about the “Selectivity Index” value [4] of the same compound?
A: >222

Q: And the EC50 (KB)?
A: > 55400 nM

Q: What does the source list for `COc1ccc2cc1Oc1ccc(cc1)C[C@H]1c3cc(c(OC)cc3CCN1C)Oc1c(O)c(OC)cc3c1[C@H](C2)N(C)CC3` [FANGCHINOLINE]?
A: IC50 (Plasmodium falciparum [1]): 306 nM; IC50 (Plasmodium falciparum [2]): 179 nM; Selectivity Index [3]: 51; Selectivity Index [4]: 30; EC50 (KB): 9210 nM

Q: Which IC50 (Plasmodium falciparum [1]) does the source give for `COc1cc2c3cc1Oc1c(O)c(OC)cc4c1[C@@H](Cc1ccc(O)c(c1)Oc1ccc(cc1)C[C@@H]3N(C)CC2)N(C)CC4` [OBAMEGINE] here?
A: 825 nM

Q: What about the IC50 (Plasmodium falciparum [2]) of the same compound?
A: 354 nM

Q: And the “Selectivity Index” value [3]?
A: 40

Q: And the “Selectivity Index” value [4]?
A: 17

Q: What about the EC50 (KB) of the same compound?
A: 14100 nM

Q: What does the source list for `COc1ccc2cc1Oc1ccc(cc1)C[C@H]1c3c(cc(OC)c(O)c3Oc3cc4c(cc3OC)CCN(C)[C@H]4C2)CCN1C`?
A: IC50 (Plasmodium falciparum [1]): 67 nM; IC50 (Plasmodium falciparum [2]): 48 nM; Selectivity Index [3]: 76; Selectivity Index [4]: 54; EC50 (KB): 3620 nM

Q: Which IC50 (Plasmodium falciparum [1]) does the source give for `COc1ccc2cc1Oc1ccc(cc1)C[C@H]1c3c(cc(OC)c(O)c3Oc3cc4c(cc3OC)CCN(C)[C@@H]4C2)CCN1C` [HOMOAROMOLINE] here?
A: 474 nM

Q: What about the IC50 (Plasmodium falciparum [2]) of the same compound?
A: 173 nM

Q: What about the “Selectivity Index” value [3] of the same compound?
A: 60

Q: And the “Selectivity Index” value [4]?
A: 22

Q: And the EC50 (KB)?
A: 10400 nM

Q: Which IC50 (Plasmodium falciparum [1]) does the source give for `COc1cc2c3cc1Oc1c(OC)c(OC)cc4c1[C@@H](Cc1ccc(O)c(c1)Oc1ccc(cc1)C[C@@H]3N(C)CC2)N(C)CC4` [BERBAMINE] here?
A: 313 nM

Q: What about the IC50 (Plasmodium falciparum [2]) of the same compound?
A: 128 nM

Q: What about the “Selectivity Index” value [3] of the same compound?
A: 72

Q: What about the “Selectivity Index” value [4] of the same compound?
A: 29

Q: What about the EC50 (KB) of the same compound?
A: 9210 nM

Q: With `COc1cc2c3cc1Oc1c(OC)c(OC)cc4c1[C@@H](Cc1ccc(O)c(c1)Oc1ccc(cc1)C[C@@H]3N(C)CC2)NCC4` as the compound, how does the IC50 (Plasmodium falciparum [1]) read?
A: 193 nM

Q: What about the IC50 (Plasmodium falciparum [2]) of the same compound?
A: 47 nM

Q: What about the “Selectivity Index” value [3] of the same compound?
A: 149

Q: And the “Selectivity Index” value [4]?
A: 36

Q: What about the EC50 (KB) of the same compound?
A: 7100 nM

Q: With `COc1cc2c3cc1Oc1c(O)c(OC)cc4c1[C@H](Cc1ccc(O)c(c1)Oc1ccc(cc1)C[C@@H]3N(C)CC2)N(C)CC4` as the compound, how does the IC50 (Plasmodium falciparum [1]) read?
A: 623 nM

Q: What about the IC50 (Plasmodium falciparum [2]) of the same compound?
A: 232 nM

Q: What about the “Selectivity Index” value [3] of the same compound?
A: 16

Q: What about the “Selectivity Index” value [4] of the same compound?
A: 6

Q: And the EC50 (KB)?
A: 3700 nM

Q: Which IC50 (Plasmodium falciparum [1]) does the source give for `COc1ccc2cc1Oc1ccc(cc1)C[C@H]1c3cc(c(OC)cc3CCN1C)Oc1c(OC)c(OC)cc3c1[C@@H](C2)N(C)CC3` here?
A: 88 nM

Q: And the IC50 (Plasmodium falciparum [2])?
A: 260 nM

Q: What about the “Selectivity Index” value [3] of the same compound?
A: 40

Q: And the “Selectivity Index” value [4]?
A: 120

Q: And the EC50 (KB)?
A: 10600 nM

Q: For `COc1ccc2cc1Oc1ccc(cc1)C[C@@H]1NCCc3cc(OC)c(cc31)Oc1c(O)c(OC)cc3c1[C@@H](C2)N(C)CC3`, which IC50 (Plasmodium falciparum [1]) is on record?
A: 218 nM

Q: And the IC50 (Plasmodium falciparum [2])?
A: 118 nM

Q: And the “Selectivity Index” value [3]?
A: 23

Q: What about the “Selectivity Index” value [4] of the same compound?
A: 12

Q: What about the EC50 (KB) of the same compound?
A: 2700 nM

Q: With `COc1ccc2cc1Oc1ccc(cc1)C[C@H]1c3c(cc(OC)c4c3Oc3cc5c(cc3O4)CCN=C5C2)CCN1C` as the compound, how does the IC50 (Plasmodium falciparum [1]) read?
A: 464 nM

Q: And the IC50 (Plasmodium falciparum [2])?
A: 554 nM

Q: What about the “Selectivity Index” value [3] of the same compound?
A: 11

Q: What about the “Selectivity Index” value [4] of the same compound?
A: 11

Q: And the EC50 (KB)?
A: 5000 nM

Q: For `COc1ccc2cc1Oc1ccc(cc1)C[C@H]1c3c(cc(OC)c(OC)c3Oc3c4c(cc(OC)c3OC)[C@H](C2)N(C)CC4)CCN1C`, which IC50 (Plasmodium falciparum [1]) is on record?
A: 110 nM

Q: What about the IC50 (Plasmodium falciparum [2]) of the same compound?
A: 224 nM

Q: What about the “Selectivity Index” value [3] of the same compound?
A: 37.7

Q: What about the “Selectivity Index” value [4] of the same compound?
A: 76.4

Q: And the EC50 (KB)?
A: 8400 nM

Q: For `COc1ccc2cc1Oc1ccc(cc1)C[C@H]1c3c(cc(O)c(OC)c3Oc3cc4c(cc3OC)CCN(C)[C@@H]4C2)CCN1C`, which IC50 (Plasmodium falciparum [1]) is on record?
A: 510 nM

Q: What about the IC50 (Plasmodium falciparum [2]) of the same compound?
A: 214 nM

Q: And the “Selectivity Index” value [3]?
A: 49

Q: And the “Selectivity Index” value [4]?
A: 21

Q: And the EC50 (KB)?
A: 10500 nM

Q: For `COc1cc2c3cc1Oc1cc(ccc1O)C[C@@H]1c4c(cc5c(c4Oc4ccc(cc4)C[C@@H]3N(C(C)=O)CC2)OCO5)CCN1C`, which IC50 (Plasmodium falciparum [1]) is on record?
A: 4030 nM

Q: And the IC50 (Plasmodium falciparum [2])?
A: 6890 nM

Q: And the “Selectivity Index” value [3]?
A: 1.3

Q: And the “Selectivity Index” value [4]?
A: 2.2

Q: What about the EC50 (KB) of the same compound?
A: 8870 nM

Q: With `COc1ccc2cc1Oc1ccc(cc1)C[C@@H]1NCCc3cc(OC)c4c(c31)Oc1cc3c(cc1O4)CCN(C)[C@H]3C2` [TRILOBINE] as the compound, how does the IC50 (Plasmodium falciparum [1]) read?
A: 451 nM

Q: What about the IC50 (Plasmodium falciparum [2]) of the same compound?
A: 169 nM

Q: What about the “Selectivity Index” value [3] of the same compound?
A: 49

Q: What about the “Selectivity Index” value [4] of the same compound?
A: 19

Q: And the EC50 (KB)?
A: 8300 nM

Q: Which IC50 (Plasmodium falciparum [1]) does the source give for `COc1ccc2cc1Oc1ccc(cc1)C[C@H]1c3cc(c(OC)cc3CC[N+]1(C)[O-])Oc1c(OC)c(OC)cc3c1[C@H](C2)N(C)CC3` (stereo not given in full) here?
A: 948 nM

Q: What about the IC50 (Plasmodium falciparum [2]) of the same compound?
A: 1980 nM

Q: And the “Selectivity Index” value [3]?
A: >16

Q: What about the “Selectivity Index” value [4] of the same compound?
A: >34

Q: What about the EC50 (KB) of the same compound?
A: > 31300 nM

Q: For `COc1ccc2cc1Oc1ccc(cc1)C[C@@H]1c3cc(c(OC)cc3CCN1C)Oc1c(O)c(OC)cc3c1[C@@H](C2)N(C)CC3`, which IC50 (Plasmodium falciparum [1]) is on record?
A: 263 nM

Q: What about the IC50 (Plasmodium falciparum [2]) of the same compound?
A: 86 nM

Q: And the “Selectivity Index” value [3]?
A: 186

Q: What about the “Selectivity Index” value [4] of the same compound?
A: 61

Q: And the EC50 (KB)?
A: 16100 nM

Q: Which IC50 (Plasmodium falciparum [1]) does the source give for `COc1ccc2cc1Oc1ccc(cc1)C[C@H]1c3c(cc4c(c3Oc3cc5c(cc3OC)CCN[C@@H]5C2)OCO4)CCN1C` here?
A: 219 nM

Q: And the IC50 (Plasmodium falciparum [2])?
A: 79 nM

Q: What about the “Selectivity Index” value [3] of the same compound?
A: 84

Q: And the “Selectivity Index” value [4]?
A: 30

Q: What about the EC50 (KB) of the same compound?
A: 6600 nM
